Values belong to the compound of their own block, whether it stands above or below them. The source made the active and inactive calls. The calls are words filed in the database; no cut-off is given here.
Assays:
[1] = molecular target: T1, Serine/threonine-protein kinase PAK 4 (Homo sapiens, UniProt O96013); assay: Inhibition of PAK4 (unknown origin) using substrate S2 after 60 mins by HTRF assay
Target sequence in this assay (O96013 whole entry): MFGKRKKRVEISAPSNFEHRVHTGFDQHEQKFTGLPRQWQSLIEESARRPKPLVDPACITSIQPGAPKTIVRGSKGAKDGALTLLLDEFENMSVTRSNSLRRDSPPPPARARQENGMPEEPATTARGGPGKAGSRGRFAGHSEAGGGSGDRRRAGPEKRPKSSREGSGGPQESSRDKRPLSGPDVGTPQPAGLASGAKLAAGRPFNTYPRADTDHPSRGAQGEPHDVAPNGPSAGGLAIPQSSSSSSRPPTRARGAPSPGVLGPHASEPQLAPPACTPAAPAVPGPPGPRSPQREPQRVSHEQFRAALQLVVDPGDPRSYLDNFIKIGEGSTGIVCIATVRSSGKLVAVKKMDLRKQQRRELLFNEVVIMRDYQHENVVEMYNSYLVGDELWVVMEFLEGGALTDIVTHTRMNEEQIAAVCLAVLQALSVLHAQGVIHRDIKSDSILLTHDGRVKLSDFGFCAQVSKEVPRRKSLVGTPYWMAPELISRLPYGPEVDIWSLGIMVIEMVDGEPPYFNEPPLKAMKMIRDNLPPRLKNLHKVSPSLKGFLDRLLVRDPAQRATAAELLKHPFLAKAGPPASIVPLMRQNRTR

A549 [2] = assay: Induction of apoptosis in human A549 cells assessed as live cells at 1 uM after 72 hrs by Annexin-V/7AAD staining based flow cytometry (reference value: 93.98%); format: functional
A549 [3] = assay: Anti-invasive activity against human A549 cells at 5 uM […] by crystal violet staining based matrigel invasion chamber assay; format: functional, cell-based
A549 [4] = assay: Growth inhibition of human A549 cells after 72 hrs by CCK8 assay; format: functional, cell-based; conditions: A549, 72 h
Summary of the method: (§1)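 Cells seeded in 96-well plates and exposed to various compound concentrations on the seeding day, cultured 72 h at 37 °C. Proliferation read by CCK-8.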

A549 [5] = assay: Antimigratory activity against human A549 cells at 5 uM […] by crystal violet staining based transwell chamber assay; format: functional, cell-based
[6] = molecular target: T1, Serine/threonine-protein kinase PAK 4; assay: Inhibition of PAK4 phosphorylation in human A549 cells after 2 hrs by Western blot analysis; format: cell-based
Summary of the method: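 A549 cells treated with indicated dose for 2 h, lysed in SDS sample buffer, resolved by 10% SDS-PAGE, transferred to nitrocellulose, probed for phospho-PAK4 and PAK4 (GAPDH loading control) with HRP-conjugated secondary antibodies, detected by enhanced chemiluminescence.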
Target sequence in this assay (O96013 whole entry, looked up): as the sequence (O96013 whole entry) above

A549 [7] = assay: Induction of apoptosis in human A549 cells assessed as early apoptotic cells at 1 uM after 72 hrs by Annexin-V/7AAD staining based flow cytometry (reference value: […]); format: functional
A549 [8] = assay: Induction of apoptosis in human A549 cells assessed as necrotic cells at 5 uM after 72 hrs by Annexin-V/7AAD staining based flow cytometry (reference value: 0.65%); format: functional
A549 [9] = assay: Induction of apoptosis in human A549 cells assessed as live cells at 5 uM after 72 hrs by Annexin-V/7AAD staining based flow cytometry (reference value: 93.98%); format: functional
[10] = molecular target: T1, Serine/threonine-protein kinase PAK 4; assay: Inhibition of PAK4 in human A549 cells assessed as reduction in LIMK1 phosphorylation after 72 hrs by Western blot analysis; format: cell-based
Target sequence in this assay (O96013 whole entry, looked up): as the sequence (O96013 whole entry) above

HT-1080 = assay: Growth inhibition of human HT1080 cells after 72 hrs by CCK8 assay; format: functional, cell-based; conditions: HT-1080, 72 h; summary of the method: as §1
A549 [11] = assay: Cell cycle arrest in human A549 cells assessed as accumulation at S phase at 1 uM after 72 hrs by propidium iodide staining based flow cytometry (reference value: 37.39%); format: functional
A549 [12] = assay: Cell cycle arrest in human A549 cells assessed as accumulation at S phase at 5 uM after 72 hrs by propidium iodide staining based flow cytometry (reference value: 37.39%); format: functional
A549 [13] = assay: Induction of apoptosis in human A549 cells assessed as early apoptotic cells at 5 uM after 72 hrs by Annexin-V/7AAD staining based flow cytometry (reference value: […]); format: functional
MCF7 = assay: Growth inhibition of human MCF7 cells after 72 hrs by CCK8 assay; format: functional, cell-based; conditions: MCF7, 72 h; summary of the method: as §1
A549 [14] = assay: Induction of apoptosis in human A549 cells assessed as necrotic cells at 1 uM after 72 hrs by Annexin-V/7AAD staining based flow cytometry (reference value: 0.65%); format: functional
A549 [15] = assay: Induction of apoptosis in human A549 cells after 72 hrs by Annexin-V/7AAD staining based flow cytometry; format: functional, cell-based
[16] = molecular target: T1, Serine/threonine-protein kinase PAK 4; assay: Inhibition of PAK4 in human A549 cells assessed as reduction in cofilin phosphorylation after 72 hrs by Western blot analysis; format: cell-based
Target sequence in this assay (O96013 whole entry, looked up): as the sequence (O96013 whole entry) above

A549 [17] = assay: Cell cycle arrest in human A549 cells assessed as accumulation at G2 phase at 5 uM after 72 hrs by propidium iodide staining based flow cytometry (reference value: 17.62%); format: functional
A549 [18] = assay: Cell cycle arrest in human A549 cells assessed as accumulation at G2 phase at 1 uM after 72 hrs by propidium iodide staining based flow cytometry (reference value: 17.62%); format: functional
A549 [19] = assay: Induction of apoptosis in human A549 cells assessed as late apoptotic cells at 5 uM after 72 hrs by Annexin-V/7AAD staining based flow cytometry (reference value: 2.95%); format: functional
A549 [20] = assay: Cell cycle arrest in human A549 cells assessed as accumulation at G1 phase at 1 uM after 72 hrs by propidium iodide staining based flow cytometry (reference value: 44.99%); format: functional
A549 [21] = assay: Cell cycle arrest in human A549 cells assessed as accumulation at G1 phase at 5 uM after 72 hrs by propidium iodide staining based flow cytometry (reference value: 44.99%); format: functional
A549 [22] = assay: Induction of apoptosis in human A549 cells assessed as late apoptotic cells at 1 uM after 72 hrs by Annexin-V/7AAD staining based flow cytometry (reference value: 2.95%); format: functional

Compound: O=C1Nc2cc(F)c(C(=O)N[C@H](CO)c3ccccc3)cc2/C1=C/c1ccc[nH]1
IC50 ([1]; read-out: IC50): 0.718 µM

Compound: O=C1Nc2ccc(C(=O)NCCO)cc2/C1=C/c1ccc[nH]1
IC50 ([1]; read-out: IC50): 1.26 µM

Compound: N#Cc1cc2c(cc1C(=O)N[C@H](CO)c1ccccc1)/C(=C/c1ccc[nH]1)C(=O)N2
IC50 ([1]; read-out: IC50): 1.54 µM

Compound: Cn1nccc1-c1cc2c(cc1C(=O)N[C@H](CO)c1ccccc1)/C(=C/c1ccc[nH]1)C(=O)N2
IC50 ([1]; read-out: IC50): 1.45 µM

Compound: O=C1Nc2ccc(C(=O)NCCCO)cc2/C1=C/c1ccc[nH]1
IC50 ([1]; read-out: IC50): 3.15 µM

Compound: O=C1Nc2ccc(C(=O)N[C@H](CO)c3ccc(Cl)cc3)cc2/C1=C/c1ccc[nH]1
IC50 ([1]; read-out: IC50): 0.391 µM

Compound: CC(C)[C@@H](CO)NC(=O)c1ccc2c(c1)/C(=C/c1ccc[nH]1)C(=O)N2
IC50 ([1]; read-out: IC50): 2.35 µM

Compound: O=C1Nc2ccc(C(=O)N[C@H](CO)c3ccccc3)cc2/C1=C/c1cnc[nH]1
IC50 (A549 [4]): 3.7 µM | IC50 (HT-1080): 7.9 µM | IC50 (MCF7): 10.8 µM

Compound: O=C1Nc2ccc(C(=O)N[C@H](CO)c3ccccc3)cc2/C1=C/c1ccc[nH]1
IC50 (A549 [4]): 2.37 µM | IC50 ([1]; read-out: IC50): 0.022 µM | IC50 ([1]; read-out: pIC50 (converted)): 0.0219 µM | IC50 (HT-1080): 0.98 µM | IC50 (MCF7): 6.56 µM

Compound: O=C1Nc2cc(Br)c(C(=O)N[C@H](CO)c3ccccc3)cc2/C1=C/c1ccc[nH]1
IC50 ([1]; read-out: IC50): 1.2 µM

The next lines start with results.

IC50 ([1]; read-out: IC50): 1.99 µM
Compound: Cn1cc(-c2cc3c(cc2C(=O)N[C@H](CO)c2ccccc2)/C(=C/c2ccc[nH]2)C(=O)N3)cn1

IC50 (A549 [4]): 0.83 µM | IC50 ([1]; read-out: IC50): 0.027 µM | IC50 ([1]; read-out: pIC50 (converted)): 0.0275 µM | inhibition [6]: Dose-dependent effect | inhibition [10]: Dose-dependent effect | IC50 (HT-1080): 6.77 µM | IC50 (MCF7): 2.11 µM | inhibition [16]: Dose-dependent effect
Compound: Cc1cc(C)c(/C=C2\C(=O)Nc3ccc(C(=O)N[C@H](CO)c4ccccc4)cc32)[nH]1
Activity (A549 [2]): 70.56% | Activity (A549 [3]): Active | Activity (A549 [5]): Active | Activity (A549 [7]): 8.44% | Activity (A549 [8]): 8.36% | Activity (A549 [9]): 26.23% | Activity (A549 [11]): 39.92% | Activity (A549 [12]): 38.47% | Activity (A549 [13]): 32.18% | Activity (A549 [14]): 5.14% | Activity (A549 [15]): Dose-dependent effect | Activity (A549 [17]): 33.75% | Activity (A549 [18]): 24.37% | Activity (A549 [19]): 33.22% | Activity (A549 [20]): 35.7% | Activity (A549 [21]): 27.78% | Activity (A549 [22]): 15.46%

IC50 ([1]; read-out: IC50): 5.01 µM
Compound: O=C1Nc2ccc(C(=O)N[C@H](CCO)c3ccccc3)cc2/C1=C/c1ccc[nH]1

IC50 ([1]; read-out: IC50): 0.304 µM
Compound: O=C1Nc2ccc(C(=O)N[C@H](CO)Cc3ccccc3)cc2/C1=C/c1ccc[nH]1

IC50 ([1]; read-out: IC50): 0.802 µM
Compound: O=C1Nc2ccc(C(=O)N[C@H](CO)c3ccccc3)cc2/C1=C/c1ccco1 (stereo in doubt)

IC50 ([1]; read-out: IC50): 0.281 µM
Compound: O=C1Nc2ccc(C(=O)N[C@H](CO)c3ccccc3)cc2/C1=C/c1ncc[nH]1

IC50 ([1]; read-out: IC50): 3.38 µM
Compound: O=C1Nc2ccc(C(=O)N[C@@H](CO)c3ccccc3)cc2/C1=C/c1ccc[nH]1

IC50 ([1]; read-out: IC50): 1.42 µM
Compound: O=C1Nc2cc(Cl)c(C(=O)N[C@H](CO)c3ccccc3)cc2/C1=C/c1ccc[nH]1

IC50 ([1]; read-out: IC50): 0.199 µM
Compound: O=C1Nc2ccc(C(=O)N[C@H](CO)c3ccccc3Cl)cc2/C1=C/c1ccc[nH]1

IC50 ([1]; read-out: IC50): 0.054 µM
Compound: O=C1Nc2ccc(C(=O)N[C@H](CO)c3ccc(F)cc3)cc2/C1=C/c1ccc[nH]1

IC50 ([1]; read-out: IC50): 0.379 µM
Compound: O=C1Nc2ccc(C(=O)N[C@H](CO)c3ccccc3)cc2/C1=C/c1ccn[nH]1

IC50 ([1]; read-out: IC50): > 10 µM
Compound: O=C1Nc2ccc(C(=O)N[C@H](CO)c3ccccc3)cc2C1=Cc1ccccn1

IC50 ([1]; read-out: IC50): 0.634 µM
Compound: CC(C)(C)[C@@H](CO)NC(=O)c1ccc2c(c1)/C(=C/c1ccc[nH]1)C(=O)N2

IC50 ([1]; read-out: IC50): 1.29 µM
Compound: O=C1Nc2ccc(C(=O)N[C@H](CO)c3ccccc3)cc2/C1=C/c1cccs1
